According to article PMC11995693 (Journal of medicinal chemistry, 2025):
Entries after “also recorded” stand apart in the source; their conditions may differ. Where two headings read alike, the source gives them in different places.

What was measured:
[1] = tested on: Poly(I:C) + IFNγ stimulated NHEK cells; experiment: Poly; type: cell-based, human; settings: for inhibition of IFNγ-inducible chemokines (CXCL9, CXCL10, CXCL11): 30–100 μM
How it was run: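 Primary human epidermal keratinocytes were seeded and incubated overnight at 37 °C. They were stimulated with Poly(I:C) (50 μg/mL) plus IFNγ (5 ng/mL), with or without test compound at 1, 10, 30 or 100 μM, for 8 h. RNA was isolated, and TaqMan RT-PCR gave fold changes in IL-6, IFNβ, IL-1β, CXCL9, CXCL10 and CXCL11 expression.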

[2] = Chemical stability in pH buffers; type: physicochemical
NHEKs = experiment: Screening of TLR3 and IL-6 mRNA expression in NHEKs; type: cell-based, human
C57BL/6 mice = settings: cited from earlier work; for hair growth: topical application
PAMPA-GIT permeability = type: in vitro ADME
How it was run: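 Stirred PAMPA sandwich with the acceptor-side filter coated in GIT-0 lipid. Donor held test or reference compound at 10 μM in pH 7.4 buffer with 0.2% DMSO, against pH 7.4 sink buffer. Incubated 4 h at room temperature. Donor and acceptor were sampled and quantified by LC-MS/MS. Effective permeability (Pe, cm/s) was calculated from filter area × 70% porosity, phase volumes, incubation and steady-state time, and donor concentrations, with membrane retention factor.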

[3] = Oral pharmacokinetics in mice; type: in vivo, C57BL6 mice; settings: 100 mg/kg equivalent
[4] = Preliminary toxicity profile of P13, systemic administration; type: in vivo; settings: two doses, systemic administration (Figure S2, Table S1)

SMILES: C=C(CC(=O)OCOC(=O)OC(C)C)C(=O)OC [Compound P9, 4-(((Isopropoxycarbonyl)oxy)methyl) 1-Methyl 2-Methylenesuccinate]
- effect on IL-1β, in words ([1]; 100 μM): showed effects at 100 μM

SMILES: C=C(CC(=O)OCOC(=O)C(C)(C)C)C(=O)O [Compound P4, 2-Methylene-4-oxo-4-((pivaloyloxy)methoxy)butanoic Acid]
- chemical stability at pH 7.4, in words [2]: complete instability

SMILES: C=C(CC(=O)OC)C(=O)O [Compound 4-MI, 4-methyl itaconate]
- effect on TLR3 and IL-6 mRNA / cytokine production, in words (NHEKs; Figure S1): neither 4-MI nor 1A affected the mRNA expression; also recorded: failed to inhibit cytokine production
- efficacy in vivo in the alopecia areata model (C57BL/6 mice; compared at equimolar doses): ineffective
- permeability in PAMPA, in words (PAMPA-GIT permeability): poor permeability

SMILES: C=C(CC(=O)OCOC(=O)OC(C)C)C(=O)OCOC(=O)OC(C)C [Compound P2, Bis(((isopropoxycarbonyl)oxy)methyl) 2-Methylenesuccinate]
- inhibition of IFNβ, in words ([1]; 1–100 μM, 8 h): dose dependent inhibition
- inhibition of IL-6, in words ([1]; 1–100 μM, 8 h): significant, dose-dependent inhibition
- inhibition of IFNγ-inducible chemokines (CXCL9, CXCL10, CXCL11) ([1]; 8 h): over 50%
- inhibition of mRNA expression of TLR3 and IL-6 (NHEKs; Figure S1): > 90%
- intact prodrug in plasma [3]: not detectable

SMILES: C=C(CC(=O)OCCCOCCCCCCCCCCCCCCCC)C(=O)O [Compound P7, 4-(3-(Hexadecyloxy)-propoxy)-2-methylene-4-oxobutanoic Acid]
- permeation index (Pe) (PAMPA-GIT permeability): 3.21 ×10⁻⁶ cm/s

SMILES: C=C(CC(=O)O)C(=O)O [IA, Itaconic acid]
- effect on TLR3 and IL-6 mRNA / cytokine production, in words (NHEKs; Figure S1): failed to inhibit cytokine production
- effect on TLR3 and IL-6 mRNA / cytokine production, in words (NHEKs; Figure S1, listed as 1A): neither 4-MI nor 1A affected the mRNA expression
- permeability in PAMPA, in words (PAMPA-GIT permeability): poor permeability

SMILES: C=C(CC(=O)OC)C(=O)OCOC(=O)OC(C)C [Compound P13, 1-(((Isopropoxycarbonyl)oxy)methyl) 4-Methyl 2-Methylenesuccinate]
- inhibition of IL-6, in words ([1]; 1–100 μM, 8 h): significant, dose-dependent inhibition
- inhibition of IFNγ-inducible chemokines (CXCL9, CXCL10, CXCL11) ([1]; 8 h): over 50%
- inhibition of mRNA expression of TLR3 and IL-6 (NHEKs; Figure S1): > 90%
- skin concentrations (C57BL/6 mice; topical administration): considerable skin concentrations
- hair growth (C57BL/6 mice): significantly promoted hair growth
- hair growth (C57BL/6 mice; listed as SCD-153): significant increase in hair growth
- intact prodrug in plasma [3]: undetectable
- hematological changes and weight loss [4]: No hematological changes or weight loss

SMILES: C=C(CC(=O)OCc1oc(=O)oc1C)C(=O)O [Compound P6, 4-((5-Methyl-2-oxo-1,3-dioxol-4-yl)methoxy)-2-methylene-4-oxobutanoic Acid]
- chemical stability at pH 7.4, in words [2]: complete instability

SMILES: C=C(CC(=O)OCOC(=O)OC(C)C)C(=O)O [Compound P5, 4-(((Isopropoxycarbonyl)oxy)methoxy)-2-methylene-4-oxobutanoic Acid]
- chemical stability at pH 7.4, in words [2]: complete instability
